Data reported in ChEMBL document CHEMBL1136055, “3-Heteroaryl-2-pyridones: benzodiazepine site ligands with functional delectivity for alpha 2/alpha 3-subtypes of human GABA(A) receptor-ion channels” (J Med Chem, 2002).
pKi: −log10 of the molar value.

Tests used:
[1] = half life at a dose of 2.0 mg/kg; assay type: ADME, organism-based; design: dose 2 mg/kg; conditions: in vivo
[2] = Maximum time at a dose of 2.0 mg/kg; assay type: ADME, organism-based; design: dose 2 mg/kg; conditions: in vivo
[3] = Maximum concentration at a dose of 2.0 mg/kg; assay type: ADME, organism-based; design: dose 2 mg/kg; conditions: in vivo
[4] = Oral bioavailability at a dose of 2.0 mg/kg; assay type: ADME, organism-based; conditions: eutheria, in vivo
[5] = Vdss at a dose of 2.0 mg/kg; assay type: ADME, organism-based; design: dose 2 mg/kg; conditions: in vivo, read-out: Vdss
[6] = biological target: T1, GABA-A receptor; alpha-5/beta-3/gamma-2 (Homo sapiens, UniProt P18507+P28472+P31644); assay: Displacement of [3H]Ro-151788 from human GABA-A receptor alpha-5-beta-3-gamma-2 subunits expressed in L(tk-) cells; assay type: cell-based
T1 sequence (P18507 whole entry): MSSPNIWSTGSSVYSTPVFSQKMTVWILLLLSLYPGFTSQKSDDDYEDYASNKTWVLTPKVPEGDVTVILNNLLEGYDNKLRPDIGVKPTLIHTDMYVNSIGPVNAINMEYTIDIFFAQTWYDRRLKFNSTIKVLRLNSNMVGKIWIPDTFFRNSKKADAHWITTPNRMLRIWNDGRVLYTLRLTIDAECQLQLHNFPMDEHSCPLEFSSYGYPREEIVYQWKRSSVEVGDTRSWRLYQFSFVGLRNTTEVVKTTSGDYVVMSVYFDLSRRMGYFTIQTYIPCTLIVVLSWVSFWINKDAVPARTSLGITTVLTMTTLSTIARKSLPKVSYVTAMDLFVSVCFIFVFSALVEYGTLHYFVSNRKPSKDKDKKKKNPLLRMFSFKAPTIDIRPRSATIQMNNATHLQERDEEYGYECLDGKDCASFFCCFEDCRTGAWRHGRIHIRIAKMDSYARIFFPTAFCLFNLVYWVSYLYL
T1 sequence (P28472 whole entry): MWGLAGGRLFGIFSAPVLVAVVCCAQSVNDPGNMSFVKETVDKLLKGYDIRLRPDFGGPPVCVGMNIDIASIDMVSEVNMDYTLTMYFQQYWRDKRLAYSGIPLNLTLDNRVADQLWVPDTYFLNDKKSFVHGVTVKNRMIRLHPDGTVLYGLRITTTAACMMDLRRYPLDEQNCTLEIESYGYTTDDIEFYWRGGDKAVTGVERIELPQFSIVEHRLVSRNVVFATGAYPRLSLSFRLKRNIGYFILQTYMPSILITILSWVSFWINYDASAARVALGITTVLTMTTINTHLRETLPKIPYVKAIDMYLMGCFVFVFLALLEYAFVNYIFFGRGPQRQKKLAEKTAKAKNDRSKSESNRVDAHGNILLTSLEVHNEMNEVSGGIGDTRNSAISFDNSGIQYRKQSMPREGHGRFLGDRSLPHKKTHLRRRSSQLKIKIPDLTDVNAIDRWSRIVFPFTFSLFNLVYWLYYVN
T1 sequence (P31644 whole entry): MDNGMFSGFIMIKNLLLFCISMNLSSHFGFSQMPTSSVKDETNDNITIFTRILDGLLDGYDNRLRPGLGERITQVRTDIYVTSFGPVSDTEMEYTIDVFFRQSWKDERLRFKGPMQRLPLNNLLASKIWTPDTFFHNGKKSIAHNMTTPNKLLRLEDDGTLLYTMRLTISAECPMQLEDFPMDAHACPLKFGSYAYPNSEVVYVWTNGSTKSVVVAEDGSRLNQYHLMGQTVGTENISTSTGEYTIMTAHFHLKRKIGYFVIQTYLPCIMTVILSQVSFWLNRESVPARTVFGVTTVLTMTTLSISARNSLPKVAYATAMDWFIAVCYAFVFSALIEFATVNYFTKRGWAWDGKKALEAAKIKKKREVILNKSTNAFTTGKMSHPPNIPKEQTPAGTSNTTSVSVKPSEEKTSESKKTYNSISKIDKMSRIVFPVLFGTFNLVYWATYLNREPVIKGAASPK
In short: (§1)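 Competition binding against [3H]Ro15-1788 on cloned human α1/α2/α3/α5 β3γ2S receptors stably expressed in L(tk-) cells. Six to eight test concentrations spaced in half-log steps. Ki given as mean (SEM), n = 3-5, reported to two significant figures.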

[7] = Clp at a dose of 2.0 mg/kg; assay type: ADME, organism-based; design: dose 2 mg/kg; conditions: in vivo
[8] = Partition coefficient (logD); assay type: physicochemical; conditions: octanol/water
[9] = biological target: GABA-A receptor; alpha-2/beta-3/gamma-2 (Homo sapiens) (UniProt P18507+P28472+P47869); assay: Modulatory effect on coapplication with GABA at human Gamma-aminobutyric acid A receptor alpha-2-beta-3-gamma-2 expressed inXenopus oocytes; assay type: cell-based; conditions: Oocyte
In short: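 Two-electrode voltage clamp of Xenopus oocytes transiently expressing human α1, α2 or α3 β3γ2S receptors. Test compound is co-applied with GABA at its EC20 (GABA range 4-30 µM). Result is the % change in GABA current, mean (SEM), n = 3-7, at the stated test compound concentration (µM).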

[10] = Vdss at a dose of 1.5 mg/kg; assay type: ADME, organism-based; design: dose 1.5 mg/kg; conditions: in vivo, read-out: Vdss
[11] = Clp at a dose of 1.5 mg/kg; assay type: ADME, organism-based; design: dose 1.5 mg/kg; conditions: in vivo
[12] = Maximum time at a dose of 1.5 mg/kg; assay type: ADME, organism-based; design: dose 1.5 mg/kg; conditions: in vivo
[13] = Oral bioavailability at a dose of 1.5 mg/kg; assay type: ADME, organism-based; conditions: eutheria, in vivo
[14] = Half life at a dose of 1.5 mg/kg; assay type: ADME, organism-based; design: dose 1.5 mg/kg; conditions: in vivo
[15] = Maximum concentration at a dose of 1.5 mg/kg; assay type: ADME, organism-based; design: dose 1.5 mg/kg; conditions: in vivo
[16] = biological target: T1, GABA-A receptor; alpha-5/beta-3/gamma-2; assay: Inhibition of [3H]Ro-151788 binding to human GABA A receptor (alpha-5-beta-3-gamma-2) stably expressed in L(tk-) cells.; assay type: cell-based; in short: as §1
[17] = Log D was evaluated; assay type: physicochemical; conditions: octanol/water

| Structure (SMILES) | half-life [1] [min] | Tmax [2] [min] | Cmax [3] [ng/mL] | bioavailability [4] [%] | Vd [5] [L/kg] | pKi [6] | Clp [7] [mL/min/kg] | logD [8] | percent modulation of GABA EC20 response [9] [%] | Vd [10] [L/kg] | Clp [11] [mL/min/kg] | Tmax [12] [min] | bioavailability [13] [%] | half-life [14] [min] | Cmax [15] [ng/mL] | pKi [16] | logD [17] |
| --- | --- | --- | --- | --- | --- | --- | --- | --- | --- | --- | --- | --- | --- | --- | --- | --- | --- |
| COc1ccc(-c2cc(-c3nc(C)cs3)c(=O)n(C)c2-c2ccncc2)cc1 | 102 | 18 | 83 | 25 | 3.3 | 6.49 | 44 | 3.6 | 80 |  |  |  |  |  |  |  |  |
| COc1ccc(-c2cc(-c3nc(C)cs3)c(=O)n(C)c2-c2ccnnc2)cc1 |  |  |  |  |  |  |  |  | 33 | 2.5 | 35 | 30 | 65 | 66 | 170 | 6.48 | 2.7 |
